According to ChEMBL document CHEMBL1671813, “Discovery of potent competitive antagonists and positive modulators of the P2X2 receptor” (J Med Chem, 2011):

Key:
P2X purinoceptor 1 = molecular target: T1, P2X purinoceptor 1 (Rattus norvegicus, UniProt P47824); assay: Antagonist activity against rat P2X1 receptor expressed in Xenopus laevis oocyte assessed as inhibition of alpha, beta-meATP-induced inward current by two-electrode voltage-clamp electrophysiology; assay type: functional
T1 sequence (P47824 whole entry): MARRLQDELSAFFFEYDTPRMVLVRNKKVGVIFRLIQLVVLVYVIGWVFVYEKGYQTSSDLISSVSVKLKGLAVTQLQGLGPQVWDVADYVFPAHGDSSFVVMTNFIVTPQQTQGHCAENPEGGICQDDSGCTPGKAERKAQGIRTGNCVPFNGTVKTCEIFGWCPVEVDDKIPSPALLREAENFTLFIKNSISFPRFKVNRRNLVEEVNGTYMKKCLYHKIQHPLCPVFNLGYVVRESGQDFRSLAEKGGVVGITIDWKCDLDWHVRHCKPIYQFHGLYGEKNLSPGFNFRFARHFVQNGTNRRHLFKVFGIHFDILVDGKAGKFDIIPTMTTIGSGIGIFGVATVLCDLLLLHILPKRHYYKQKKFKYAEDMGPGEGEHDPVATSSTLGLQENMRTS

P2X purinoceptor 3 = molecular target: T2, P2X purinoceptor 3 (Rattus norvegicus, UniProt P49654); assay: Antagonist activity against rat P2X3 receptor expressed in Xenopus laevis oocyte assessed as inhibition of alpha, beta-meATP-induced inward current by two-electrode voltage-clamp electrophysiology; assay type: functional
T2 sequence (P49654 whole entry): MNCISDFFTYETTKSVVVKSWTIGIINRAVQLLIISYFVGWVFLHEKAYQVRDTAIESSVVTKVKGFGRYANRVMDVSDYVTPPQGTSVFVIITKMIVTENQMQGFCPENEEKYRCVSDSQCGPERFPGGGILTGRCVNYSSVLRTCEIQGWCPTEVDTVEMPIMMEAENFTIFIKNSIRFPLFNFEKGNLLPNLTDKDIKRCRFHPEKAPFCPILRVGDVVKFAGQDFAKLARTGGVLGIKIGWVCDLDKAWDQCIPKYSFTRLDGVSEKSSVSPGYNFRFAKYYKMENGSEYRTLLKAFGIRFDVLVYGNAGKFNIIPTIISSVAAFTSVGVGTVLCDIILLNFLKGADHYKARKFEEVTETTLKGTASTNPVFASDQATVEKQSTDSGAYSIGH

P2X2/P2X3 receptor = molecular target: T3, P2X2/P2X3 receptor (Rattus norvegicus, UniProt P49653+P49654); assay: Antagonist activity against rat P2X2/3 receptor expressed in Xenopus laevis oocyte assessed as inhibition of alpha, beta-meATP-induced inward current by two-electrode voltage-clamp electrophysiology; assay type: functional
T3 sequence (P49653 whole entry): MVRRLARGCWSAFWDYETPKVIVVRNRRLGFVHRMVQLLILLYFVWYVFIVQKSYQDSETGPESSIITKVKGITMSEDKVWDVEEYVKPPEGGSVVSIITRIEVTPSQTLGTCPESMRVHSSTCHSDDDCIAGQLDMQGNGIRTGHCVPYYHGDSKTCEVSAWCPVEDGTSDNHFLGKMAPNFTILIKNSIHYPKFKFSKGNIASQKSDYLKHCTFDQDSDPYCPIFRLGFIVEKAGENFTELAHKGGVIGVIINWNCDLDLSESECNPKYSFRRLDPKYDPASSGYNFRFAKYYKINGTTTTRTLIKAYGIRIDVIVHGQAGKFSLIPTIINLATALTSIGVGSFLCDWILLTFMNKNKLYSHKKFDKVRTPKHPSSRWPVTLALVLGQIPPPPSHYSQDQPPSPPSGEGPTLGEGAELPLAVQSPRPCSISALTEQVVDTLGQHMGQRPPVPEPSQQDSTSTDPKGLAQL
T3 sequence (P49654 whole entry): T2 sequence (P49654 whole entry)
How it was run: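 Heteromer formed by injecting rP2X2 and rP2X3 cRNA at 1:2 (w/w). Agonist 1 μM α,β-meATP, applied repeatedly to keep homomeric P2X3 desensitized. Same steady-state coapplication protocol in Ca-free Mg-ORi. IC50 from a Hill fit to pooled data from 5-7 experiments.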

P2X purinoceptor 7 = molecular target: T4, P2X purinoceptor 7 (Rattus norvegicus, UniProt Q64663); assay: Antagonist activity against rat P2X7 receptor expressed in Xenopus laevis oocyte assessed as inhibition of […] inward current by two-electrode voltage-clamp electrophysiology; assay type: functional
T4 sequence (Q64663 whole entry): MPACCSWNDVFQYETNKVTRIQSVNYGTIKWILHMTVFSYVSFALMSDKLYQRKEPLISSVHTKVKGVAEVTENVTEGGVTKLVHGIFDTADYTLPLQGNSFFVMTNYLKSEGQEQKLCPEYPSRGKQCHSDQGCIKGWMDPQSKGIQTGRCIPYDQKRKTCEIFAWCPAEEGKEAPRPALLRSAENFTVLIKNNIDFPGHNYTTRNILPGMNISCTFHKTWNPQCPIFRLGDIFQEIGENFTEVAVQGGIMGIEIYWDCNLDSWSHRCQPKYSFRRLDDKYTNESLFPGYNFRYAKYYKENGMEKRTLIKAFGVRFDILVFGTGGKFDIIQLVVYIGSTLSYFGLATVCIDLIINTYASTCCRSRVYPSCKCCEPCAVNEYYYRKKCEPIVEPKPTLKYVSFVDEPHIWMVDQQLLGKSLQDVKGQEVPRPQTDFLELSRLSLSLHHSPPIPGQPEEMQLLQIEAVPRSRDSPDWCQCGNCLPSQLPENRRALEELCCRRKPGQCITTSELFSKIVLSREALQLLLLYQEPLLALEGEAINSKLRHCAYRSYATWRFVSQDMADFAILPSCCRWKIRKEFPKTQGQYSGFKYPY

[1] = Selectivity ratio of IC50 for rat P2X2 receptor to IC50 for rat P2X3 receptor
[2] = Selectivity ratio of IC50 for rat P2X2 receptor to IC50 for rat P2X1 receptor
[3] = Selectivity ratio of IC50 for rat P2X2 receptor to IC50 for rat P2X2/3 receptor
[4] = Selectivity ratio of IC50 for rat P2X2 receptor to IC50 for rat P2X4 receptor
[5] = Selectivity ratio of IC50 for rat P2X2 receptor to IC50 for rat P2X7 receptor
P2Y purinoceptor 2 = P2Y purinoceptor 2 (Homo sapiens, UniProt P41231); assay: Antagonist activity against human P2Y2 receptor expressed in 1321N1 astrocytoma cells by calcium mobilization assay; assay type: functional, cell-based
P2Y purinoceptor 2, sequence (P41231 whole entry): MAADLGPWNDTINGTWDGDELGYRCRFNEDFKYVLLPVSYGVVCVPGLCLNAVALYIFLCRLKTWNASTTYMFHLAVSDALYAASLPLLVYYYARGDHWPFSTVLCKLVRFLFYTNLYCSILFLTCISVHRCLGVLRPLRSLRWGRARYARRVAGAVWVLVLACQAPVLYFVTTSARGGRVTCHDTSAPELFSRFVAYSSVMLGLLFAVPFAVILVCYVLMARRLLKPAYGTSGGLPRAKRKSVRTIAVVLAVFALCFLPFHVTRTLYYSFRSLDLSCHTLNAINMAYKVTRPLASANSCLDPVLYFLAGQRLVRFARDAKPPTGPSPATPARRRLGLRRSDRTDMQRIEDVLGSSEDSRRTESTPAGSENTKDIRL
How it was run: (§1)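 Astrocytoma cell lines stably transfected with human P2Y2, human P2Y4 or rat P2Y6 receptor. Inhibition of receptor-mediated intracellular calcium mobilization was measured.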

P2Y purinoceptor 4 = P2Y purinoceptor 4 (Homo sapiens, UniProt P51582); assay: Antagonist activity against human P2Y4 receptor expressed in 1321N1 astrocytoma cells by calcium mobilization assay; assay type: functional, cell-based; how it was run: as §1
P2Y purinoceptor 4, sequence (P51582 whole entry): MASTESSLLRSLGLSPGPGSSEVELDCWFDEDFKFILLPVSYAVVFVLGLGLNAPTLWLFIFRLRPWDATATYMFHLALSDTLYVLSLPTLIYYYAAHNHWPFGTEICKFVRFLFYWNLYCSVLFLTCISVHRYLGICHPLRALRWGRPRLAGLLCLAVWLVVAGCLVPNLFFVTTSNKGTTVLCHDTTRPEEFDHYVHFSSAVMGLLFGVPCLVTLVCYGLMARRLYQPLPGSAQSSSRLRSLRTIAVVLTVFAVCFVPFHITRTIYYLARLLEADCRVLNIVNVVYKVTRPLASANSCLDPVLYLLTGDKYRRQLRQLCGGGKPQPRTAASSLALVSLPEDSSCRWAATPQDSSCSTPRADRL

[6] = molecular target: P2Y purinoceptor 6 (Rattus norvegicus) (UniProt Q63371); assay: Antagonist activity against rat P2Y6 receptor expressed in 1321N1 astrocytoma cells by calcium mobilization assay
P2X purinoceptor 2 [7] = molecular target: T5, P2X purinoceptor 2 (Rattus norvegicus, UniProt P49653); assay: Antagonist activity against rat P2X2 receptor expressed in Xenopus laevis oocyte assessed as inhibition of ATP-induced inward current by two-electrode voltage-clamp electrophysiology
T5 sequence (P49653 whole entry): T3 sequence (P49653 whole entry)

P2X purinoceptor 4 = molecular target: T6, P2X purinoceptor 4 (Rattus norvegicus, UniProt P51577); assay: Antagonist activity against rat P2X4 receptor expressed in Xenopus laevis oocyte assessed as inhibition of ATP-induced inward current by two-electrode voltage-clamp electrophysiology
T6 sequence (P51577 whole entry): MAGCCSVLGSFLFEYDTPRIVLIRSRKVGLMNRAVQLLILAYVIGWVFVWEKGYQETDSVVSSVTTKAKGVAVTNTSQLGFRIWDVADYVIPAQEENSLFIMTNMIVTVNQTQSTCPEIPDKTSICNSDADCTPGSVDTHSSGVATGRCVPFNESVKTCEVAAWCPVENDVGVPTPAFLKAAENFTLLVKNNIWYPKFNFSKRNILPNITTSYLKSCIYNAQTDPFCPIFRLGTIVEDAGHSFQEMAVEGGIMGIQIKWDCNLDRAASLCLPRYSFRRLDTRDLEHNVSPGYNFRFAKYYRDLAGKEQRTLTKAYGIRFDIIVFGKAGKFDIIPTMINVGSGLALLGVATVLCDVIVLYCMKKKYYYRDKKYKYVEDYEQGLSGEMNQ

P2Y purinoceptor 12 = P2Y purinoceptor 12 (Homo sapiens, UniProt Q9H244); assay: Displacement of [3H]PSB0413 from human platelet P2Y12 receptor
P2Y purinoceptor 12, sequence (Q9H244 whole entry): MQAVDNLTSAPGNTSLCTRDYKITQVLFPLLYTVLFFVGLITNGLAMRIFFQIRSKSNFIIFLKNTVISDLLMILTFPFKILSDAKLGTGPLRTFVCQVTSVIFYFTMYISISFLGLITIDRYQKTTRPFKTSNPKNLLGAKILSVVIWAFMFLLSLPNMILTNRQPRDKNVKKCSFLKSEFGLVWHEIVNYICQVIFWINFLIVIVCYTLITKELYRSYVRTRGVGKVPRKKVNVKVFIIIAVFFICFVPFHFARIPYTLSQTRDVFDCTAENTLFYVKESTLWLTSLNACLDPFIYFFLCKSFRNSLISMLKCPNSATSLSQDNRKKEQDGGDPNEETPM

[8] = molecular target: T7, P2X purinoceptor 2 (Rattus norvegicus) (UniProt P49653); assay: Antagonist activity against rat P2X2 receptor expressed in Xenopus laevis oocyte assessed as potentiation of ATP-induced inward current at 100 nM by two-electrode voltage-clamp electrophysiology
T7 sequence (whole entry): T3 sequence (P49653 whole entry)

P2X purinoceptor 2 [9] = molecular target: T5, P2X purinoceptor 2; assay: Antagonist activity against rat P2X2 receptor expressed in Xenopus laevis oocyte assessed as inhibition of […] inward current by two-electrode voltage-clamp electrophysiology; assay type: functional
How it was run: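 Rat P2X2 or P2X4 cRNA was injected into collagenase-defolliculated Xenopus oocytes, which were kept at 19°C in ORi. Two-electrode voltage clamp was run 2-3 days later with perfusion in calcium-free Mg-ORi. 10 μM ATP was applied until steady-state current, then coapplied with incrementally larger test concentrations, with ATP-alone washout between. Inhibition was taken from the stationary current ratio, and IC50 from a Hill fit to pooled data.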

Compound | IC50 (P2Y purinoceptor 2) [µM] | IC50 (P2Y purinoceptor 4) [µM] | IC50 [6] [µM] | IC50 (P2X purinoceptor 2 [7]) [µM] | IC50 (P2X purinoceptor 4) [µM] | further results
Nc1c(S(=O)(=O)O)cc(Nc2ccc(S(=O)(=O)O)c(Nc3nc(Cl)nc(Cl)n3)c2)c2c1C(=O)c1ccccc1C2=O | 10 | > 10 | > 10 | 0.079 | > 10 | IC50 (P2X purinoceptor 1): 0.422 µM; IC50 (P2X purinoceptor 3): 0.494 µM; IC50 (P2X2/P2X3 receptor): 1.04 µM; IC50 (P2X purinoceptor 7): > 10 µM; IC50 [1]: 0.0053 µM; IC50 [2]: 0.0062 µM; IC50 [3]: 0.0132 µM; IC50 [4]: > 0.12 µM; IC50 [5]: > 0.12 µM
Nc1c(S(=O)(=O)O)cc(Nc2cccc(Nc3nc(Cl)nc(Cl)n3)c2)c2c1C(=O)c1ccccc1C2=O | 24.3 | 10 | > 10 | 0.086 | – | –
COc1cccc(Nc2cc(S(=O)(=O)O)c(N)c3c2C(=O)c2ccccc2C3=O)c1 | 10 | 10 | > 10 | 0.623 | > 10 | Ki (P2Y purinoceptor 12): 10 µM
Nc1c(S(=O)(=O)O)cc(Nc2cccc(Cc3ccccc3)c2)c2c1C(=O)c1ccccc1C2=O | > 10 | > 10 | > 10 | – | – | potentiation % [8]: 120%
Nc1c(S(=O)(=O)O)cc(Nc2ccc(Nc3ccccc3)c(S(=O)(=O)O)c2)c2c1C(=O)c1ccccc1C2=O | – | – | – | – | – | potentiation % [8]: 110%
Nc1c(S(=O)(=O)O)cc(Nc2cc(Nc3nc(Cl)nc(Cl)n3)cc(C(=O)O)c2)c2c1C(=O)c1ccccc1C2=O | 3.27 | 1.45 | 2.55 | 0.293 | > 10 | –
Nc1c(S(=O)(=O)O)cc(Nc2ccc(Nc3nc(Cl)nc(Cl)n3)cc2)c2c1C(=O)c1ccccc1C2=O | 12.1 | 10 | 10 | 0.117 | > 10 | –
Nc1ncnc2c1ncn2[C@@H]1O[C@H](COP(=O)(O)OP(=O)(O)OP(=O)(O)O)[C@H]2OC3(O[C@H]21)C([N+](=O)[O-])=CC(=[N+]([O-])[O-])C=C3[N+](=O)[O-] (some centres undefined) [TNP-ATP SODIUM] | – | – | – | 4 | – | IC50 (P2X purinoceptor 2 [9]): 39.8 µM
Cc1cc(C)cc(Nc2cc(S(=O)(=O)O)c(N)c3c2C(=O)c2ccccc2C3=O)c1 | – | – | – | – | – | potentiation % [8]: 106%
COc1nc(Cl)nc(Nc2ccc(Nc3cc(S(=O)(=O)O)c(N)c4c3C(=O)c3ccccc3C4=O)cc2S(=O)(=O)O)n1 | 24.2 | > 10 | > 10 | 0.582 | > 10 | –
Cc1cccc(Nc2cc(S(=O)(=O)O)c(N)c3c2C(=O)c2ccccc2C3=O)c1 | 10 | > 10 | 3.92 | 0.8 | > 10 | Ki (P2Y purinoceptor 12): 10 µM
Cc1cc(/N=N/c2ccc(S(=O)(=O)O)cc2S(=O)(=O)O)c(COP(=O)(O)O)c(C=O)c1O | – | – | – | 4 | – | IC50 (P2X purinoceptor 2 [9]): 39.8 µM
Nc1c(S(=O)(=O)O)cc(Nc2ccc(Nc3nc(Cl)nc(Nc4cccc(S(=O)(=O)O)c4)n3)c(S(=O)(=O)O)c2)c2c1C(=O)c1ccccc1C2=O [RB 2] | – | – | 4.34 | 4 | – | IC50 (P2X purinoceptor 2 [9]): 39.8 µM; Ki (P2Y purinoceptor 12): 0.68 µM
